Experimental data taken from ChEMBL document CHEMBL4350961, “Discovery of Pyrrolo[3,2- d]pyrimidin-4-one Derivatives as a New Class of Potent and Cell-Active Inhibitors of P300/CBP-Associated Factor Bromodomain” (J Med Chem, 2019).
Activity calls are given as the source filed them. The rule behind the calls is not given here.

What was measured:
[1] = target: Wee1-like protein kinase 2 (Homo sapiens) (UniProt P0C1S8); experiment: Inhibition of recombinant full-length human WEE1b at 10 uM using LSNLYHQGKFLQTFCGSPLYRRR as substrate measured after 120 mins in presence of [gamma33P]ATP by scintillation counting method
[2] = target: Citron Rho-interacting kinase (Homo sapiens) (UniProt O14578); experiment: Inhibition of recombinant human CRIK at 10 uM using KKLRRTLSVA as substrate measured after 120 mins in presence of [gamma33P]ATP by scintillation counting method
[3] = target: Wee1-like protein kinase (Homo sapiens) (UniProt P30291); experiment: Inhibition of human Wee1 (214 to end residues) using LSNLYHQGKFLQTFCGSPLYRRR as substrate measured after 40 mins in presence of [gamma33P]ATP by scintillation counting method
[4] = target: Non-receptor tyrosine-protein kinase TYK2 (Homo sapiens) (UniProt P29597); experiment: Inhibition of human TYK2 (875 to end residues) using GGMEDIYFEFMGGKKK as substrate measured after 40 mins in presence of [gamma33P]ATP by scintillation counting method
[5] = target: Homeodomain-interacting protein kinase 4 (Homo sapiens) (UniProt Q8NE63); experiment: Inhibition of recombinant full-length human HIPK4 at 10 uM using RRRFRPASPLRGPPK as substrate measured after 40 mins in presence of [gamma33P]ATP by scintillation counting method
[6] = tested on: Hepatocyte growth factor receptor (Homo sapiens), P08581 [Y1230H]; experiment: Inhibition of recombinant human MET A1209G/V1290L/Y1248H mutant (974 to end residues) at 10 uM using KKKGQEEEYVFIE as substrate measured after 40 mins in presence of [gamma33P]ATP by scintillation counting method
[7] = Cmax in Sprague-Dawley rat at 10 mg/kg, po administered via gavage by LC-MS/MS analysis; type: ADME, organism-based; parameters: dose 10 mg/kg, route oral; details: in vivo
Summary of the method: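 Serial jugular-vein blood taken at set times, spun to plasma at 4 ℃, stored at -80 °C. Plasma extracted with acetonitrile containing internal standard, quantified by LC-MS/MS; noncompartmental fit.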

Homo sapiens = species: Homo sapiens; experiment: Inhibition of recombinant human MARK1 T20S mutant (2 to end residues) at 10 uM using KKKVSRSGLYRSPSMPENLNRPR as substrate measured after 40 mins in presence of [gamma33P]ATP by scintillation counting method
[8] = target: PI3-kinase p110-alpha/p85-alpha (Homo sapiens) (UniProt P27986+P42336); experiment: Inhibition of recombinant full-length human PI3K p110alpha/p85alpha at 10 uM using phosphatidylinositol-4, 5-bisphosphate as substrate measured after 40 mins by fluorescence assay; type: protein-complex assay
[9] = target: Tyrosine-protein kinase Fer (Homo sapiens) (UniProt P16591); experiment: Inhibition of recombinant human FER (541 to end residues) at 10 uM using KKKSPGEYVNIEFG as substrate measured after 40 mins in presence of [gamma33P]ATP by scintillation counting method
[10] = target: Tyrosine-protein kinase HCK (Homo sapiens) (UniProt P08631); experiment: Inhibition of recombinant human HCK (230 to 497 residues) at 10 uM using Cdc2 peptide as substrate measured after 40 mins in presence of [gamma33P]ATP by scintillation counting method
[11] = target: Ephrin type-A receptor 2 (Homo sapiens) (UniProt P29317); experiment: Inhibition of recombinant human EphA2 (596 to 900 residues) at 10 uM using poly(Glu, Tyr) 4:1 as substrate measured after 40 mins in presence of [gamma33P]ATP by scintillation counting method
[12] = target: [Pyruvate dehydrogenase (acetyl-transferring)] kinase isozyme 2, mitochondrial (Homo sapiens) (UniProt Q15119); experiment: Inhibition of human PDHK2 at 10 uM by radiometric method
Summary of the method: (§1)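 Kinase panel of 422 kinases screened by Eurofins KinaseProfiler at a single test-compound concentration of 10 µM.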

[13] = target: Insulin-like growth factor 1 receptor (Homo sapiens) (UniProt P08069); experiment: Inhibition of recombinant human IGF1R (959 to end residues) at 10 uM using KKKSPGEYVNIEFG as substrate measured after 40 mins in presence of [gamma33P]ATP by scintillation counting method
[14] = tested on: Receptor tyrosine-protein kinase erbB-2 (Homo sapiens), P04626 [G778D]; experiment: Inhibition of recombinant human ErbB2 G778D mutant (676 to end residues) at 10 uM using poly (Glu, Tyr) 4:1 as substrate measured after 40 mins in presence of [gamma33P]ATP by scintillation counting method
[15] = target: CDK6/cyclin D3 (Homo sapiens) (UniProt P30281+Q00534); experiment: Inhibition of recombinant full-length human CDK6/cyclin D3 at 10 uM using histone H1 as substrate measured after 40 mins in presence of [gamma33P]ATP by scintillation counting method; type: protein-complex assay
[16] = target: Tyrosine-protein kinase BTK (Homo sapiens) (UniProt Q06187); experiment: Inhibition of full-length recombinant human BTK at 10 uM using KVEKIGEGTYGVVYK as substrate measured after 40 mins in presence of [gamma33P]ATP by scintillation counting method; summary of the method: as §1
[17] = target: BDNF/NT-3 growth factors receptor (Homo sapiens) (UniProt Q16620); experiment: Inhibition of human TrkB (455 to end residues) using poly(Glu, Tyr) 4:1 as substrate measured after 40 mins in presence of [gamma33P]ATP by scintillation counting method
[18] = tested on: PI3-kinase p110-alpha/p85-alpha (Homo sapiens), P27986+P42336 [E545K]; experiment: Inhibition of recombinant full-length human PI3K p110alpha/p85alpha E545K mutant at 10 uM using phosphatidylinositol-4, 5-bisphosphate as substrate measured after 40 mins by fluorescence assay; type: protein-complex assay
[19] = target: Protein kinase C gamma type (Homo sapiens) (UniProt P05129); experiment: Inhibition of recombinant full-length human PKCgamma at 10 uM using histone H1 as substrate measured after 40 mins in presence of [gamma33P]ATP by scintillation counting method
[20] = target: Fibroblast growth factor receptor 4 (Homo sapiens) (UniProt P22455); experiment: Inhibition of recombinant human FGFR4 (442 to 755 residues) at 10 uM using poly(Glu, Tyr) 4:1 as substrate measured after 40 mins in presence of [gamma33P]ATP by scintillation counting method
[21] = target: Mitogen-activated protein kinase kinase kinase kinase 1 (Homo sapiens) (UniProt Q92918); experiment: Inhibition of recombinant human HPK1 (1 to 346 residues) at 10 uM using myelin basic protein as substrate measured after 40 mins in presence of [gamma33P]ATP by scintillation counting method
[22] = target: Dual specificity mitogen-activated protein kinase kinase 3 (Homo sapiens) (UniProt P46734); experiment: Inhibition of human MKK3 at 10 uM by radiometric method; summary of the method: as §1
[23] = target: Casein kinase I (Homo sapiens) (UniProt Q9HCP0+P78368+P48730+P49674+P48729); experiment: Inhibition of CK1 (unknown origin) at 10 uM; type: protein assay; summary of the method: as §1

Chain of Hepatocyte growth factor receptor (Homo sapiens), P08581 [Y1230H] (P08581 whole entry Y1230H): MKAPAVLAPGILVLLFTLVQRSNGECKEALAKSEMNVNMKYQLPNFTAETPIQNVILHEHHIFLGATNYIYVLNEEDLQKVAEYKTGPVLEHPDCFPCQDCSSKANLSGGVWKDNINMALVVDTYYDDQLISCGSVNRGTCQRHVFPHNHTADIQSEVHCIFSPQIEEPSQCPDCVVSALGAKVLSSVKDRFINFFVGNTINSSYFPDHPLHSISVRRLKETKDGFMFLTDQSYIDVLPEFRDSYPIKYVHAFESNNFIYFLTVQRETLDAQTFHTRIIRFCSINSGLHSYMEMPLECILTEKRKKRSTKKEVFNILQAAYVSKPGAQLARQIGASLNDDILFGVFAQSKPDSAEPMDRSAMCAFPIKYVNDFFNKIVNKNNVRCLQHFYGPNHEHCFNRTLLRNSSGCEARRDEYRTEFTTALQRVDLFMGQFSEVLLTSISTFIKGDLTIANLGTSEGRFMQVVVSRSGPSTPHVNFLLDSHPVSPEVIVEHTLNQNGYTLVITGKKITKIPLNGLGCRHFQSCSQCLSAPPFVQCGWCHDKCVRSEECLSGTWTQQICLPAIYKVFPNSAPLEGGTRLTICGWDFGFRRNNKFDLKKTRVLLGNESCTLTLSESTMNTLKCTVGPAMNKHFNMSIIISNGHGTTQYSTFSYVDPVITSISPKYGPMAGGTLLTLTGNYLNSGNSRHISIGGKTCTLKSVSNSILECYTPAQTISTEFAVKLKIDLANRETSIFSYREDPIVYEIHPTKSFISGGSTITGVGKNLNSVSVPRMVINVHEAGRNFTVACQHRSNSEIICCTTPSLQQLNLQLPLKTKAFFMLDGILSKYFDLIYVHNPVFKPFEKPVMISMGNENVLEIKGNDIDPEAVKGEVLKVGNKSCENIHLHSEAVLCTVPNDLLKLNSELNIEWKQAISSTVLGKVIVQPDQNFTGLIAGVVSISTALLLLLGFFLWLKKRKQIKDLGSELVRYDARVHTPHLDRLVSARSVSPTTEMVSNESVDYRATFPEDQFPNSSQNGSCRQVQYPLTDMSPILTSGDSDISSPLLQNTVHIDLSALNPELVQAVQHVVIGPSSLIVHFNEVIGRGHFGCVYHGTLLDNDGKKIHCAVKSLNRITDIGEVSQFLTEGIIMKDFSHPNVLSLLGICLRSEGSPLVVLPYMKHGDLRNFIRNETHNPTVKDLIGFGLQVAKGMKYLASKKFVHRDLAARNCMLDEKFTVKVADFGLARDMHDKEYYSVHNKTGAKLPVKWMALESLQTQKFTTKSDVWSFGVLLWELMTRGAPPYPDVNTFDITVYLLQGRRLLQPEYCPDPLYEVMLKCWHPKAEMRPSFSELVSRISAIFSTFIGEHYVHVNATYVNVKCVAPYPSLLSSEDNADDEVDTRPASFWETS
Chain of Tyrosine-protein kinase HCK (Homo sapiens) (P08631 2-526 limits assumed): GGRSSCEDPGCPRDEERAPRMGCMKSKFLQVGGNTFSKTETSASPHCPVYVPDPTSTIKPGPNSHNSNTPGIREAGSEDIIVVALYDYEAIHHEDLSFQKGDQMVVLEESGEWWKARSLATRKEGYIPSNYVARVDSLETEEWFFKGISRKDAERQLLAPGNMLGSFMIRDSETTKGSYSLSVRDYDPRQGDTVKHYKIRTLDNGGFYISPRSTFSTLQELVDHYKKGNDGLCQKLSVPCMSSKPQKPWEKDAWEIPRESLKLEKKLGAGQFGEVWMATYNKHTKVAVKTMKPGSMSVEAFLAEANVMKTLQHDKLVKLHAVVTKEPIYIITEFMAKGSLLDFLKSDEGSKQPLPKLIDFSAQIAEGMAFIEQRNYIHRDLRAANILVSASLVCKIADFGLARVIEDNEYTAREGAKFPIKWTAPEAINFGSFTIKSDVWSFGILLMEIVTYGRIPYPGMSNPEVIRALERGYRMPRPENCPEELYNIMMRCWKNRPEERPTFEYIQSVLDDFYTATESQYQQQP
Chain of BDNF/NT-3 growth factors receptor (Homo sapiens) (Q16620 32-822 limits assumed): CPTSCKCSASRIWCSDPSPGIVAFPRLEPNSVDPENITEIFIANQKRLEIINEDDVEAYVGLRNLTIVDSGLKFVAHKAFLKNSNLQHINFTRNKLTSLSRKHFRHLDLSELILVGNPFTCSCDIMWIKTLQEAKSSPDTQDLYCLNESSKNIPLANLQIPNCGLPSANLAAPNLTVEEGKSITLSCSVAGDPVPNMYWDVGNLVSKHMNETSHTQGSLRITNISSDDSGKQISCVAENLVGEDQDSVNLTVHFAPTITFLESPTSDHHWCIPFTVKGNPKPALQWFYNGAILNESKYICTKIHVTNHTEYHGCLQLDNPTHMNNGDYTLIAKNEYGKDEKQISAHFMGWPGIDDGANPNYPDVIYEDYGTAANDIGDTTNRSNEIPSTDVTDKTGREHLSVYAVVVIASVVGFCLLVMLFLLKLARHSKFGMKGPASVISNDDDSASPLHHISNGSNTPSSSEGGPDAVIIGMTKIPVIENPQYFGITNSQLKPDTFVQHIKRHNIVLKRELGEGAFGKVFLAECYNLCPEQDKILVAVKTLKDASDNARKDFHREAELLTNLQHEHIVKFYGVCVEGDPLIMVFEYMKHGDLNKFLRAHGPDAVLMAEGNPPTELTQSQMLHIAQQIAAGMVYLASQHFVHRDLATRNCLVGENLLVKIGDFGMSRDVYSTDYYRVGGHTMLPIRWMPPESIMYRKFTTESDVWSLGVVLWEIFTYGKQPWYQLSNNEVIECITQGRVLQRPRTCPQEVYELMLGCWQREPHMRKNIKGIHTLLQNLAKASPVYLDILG
Chain of Fibroblast growth factor receptor 4 (Homo sapiens) (P22455 22-802 limits assumed): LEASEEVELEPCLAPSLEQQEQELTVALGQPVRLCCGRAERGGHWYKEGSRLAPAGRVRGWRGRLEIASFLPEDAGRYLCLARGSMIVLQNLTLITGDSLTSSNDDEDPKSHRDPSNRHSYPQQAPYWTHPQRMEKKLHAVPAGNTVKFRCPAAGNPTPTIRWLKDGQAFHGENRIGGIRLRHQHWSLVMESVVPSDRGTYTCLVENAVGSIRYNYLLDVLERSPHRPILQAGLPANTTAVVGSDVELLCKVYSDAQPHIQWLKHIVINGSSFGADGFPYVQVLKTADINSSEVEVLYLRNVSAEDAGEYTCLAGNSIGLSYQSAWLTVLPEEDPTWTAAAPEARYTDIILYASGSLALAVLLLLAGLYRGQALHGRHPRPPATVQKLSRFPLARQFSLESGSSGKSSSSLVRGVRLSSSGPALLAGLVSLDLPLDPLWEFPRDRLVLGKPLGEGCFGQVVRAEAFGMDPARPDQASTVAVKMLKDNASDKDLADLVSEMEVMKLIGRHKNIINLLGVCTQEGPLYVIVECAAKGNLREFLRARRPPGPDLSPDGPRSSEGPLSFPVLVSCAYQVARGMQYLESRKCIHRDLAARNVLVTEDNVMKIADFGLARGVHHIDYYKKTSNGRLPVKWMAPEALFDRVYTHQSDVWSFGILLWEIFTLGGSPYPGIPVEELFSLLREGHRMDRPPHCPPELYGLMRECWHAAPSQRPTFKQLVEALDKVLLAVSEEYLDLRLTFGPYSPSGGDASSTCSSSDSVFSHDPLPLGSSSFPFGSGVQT
Chain of Tyrosine-protein kinase Fer (Homo sapiens) (P16591 whole entry, looked up, the tested form may be a part): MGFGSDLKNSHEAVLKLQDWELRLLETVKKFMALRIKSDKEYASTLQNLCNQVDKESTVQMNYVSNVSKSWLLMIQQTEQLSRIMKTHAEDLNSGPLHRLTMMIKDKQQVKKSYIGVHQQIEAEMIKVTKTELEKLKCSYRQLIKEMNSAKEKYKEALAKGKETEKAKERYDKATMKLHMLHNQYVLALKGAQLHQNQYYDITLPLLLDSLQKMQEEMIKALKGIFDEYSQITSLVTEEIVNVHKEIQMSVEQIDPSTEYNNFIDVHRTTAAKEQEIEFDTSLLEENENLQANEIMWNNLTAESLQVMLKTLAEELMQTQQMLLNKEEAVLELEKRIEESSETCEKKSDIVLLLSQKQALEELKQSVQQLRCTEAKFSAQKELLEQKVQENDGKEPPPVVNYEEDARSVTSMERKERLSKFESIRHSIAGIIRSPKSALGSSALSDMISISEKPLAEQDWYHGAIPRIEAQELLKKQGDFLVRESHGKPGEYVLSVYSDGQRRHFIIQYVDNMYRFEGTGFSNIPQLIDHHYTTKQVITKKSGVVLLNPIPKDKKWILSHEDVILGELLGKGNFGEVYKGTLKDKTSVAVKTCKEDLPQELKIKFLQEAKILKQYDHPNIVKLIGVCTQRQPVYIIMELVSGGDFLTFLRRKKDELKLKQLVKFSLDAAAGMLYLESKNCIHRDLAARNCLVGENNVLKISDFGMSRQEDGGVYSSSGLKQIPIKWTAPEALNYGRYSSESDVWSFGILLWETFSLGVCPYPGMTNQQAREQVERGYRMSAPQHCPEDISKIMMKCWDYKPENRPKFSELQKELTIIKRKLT

## CN1C[C@H](Nc2nc3cc[nH]c3c(=O)n2C)C[C@H](c2ccc3c(c2)OCCO3)C1
[1]
  inhibition: inactive
[2]
  inhibition: inactive
[3]
  inhibition: inactive
[4]
  inhibition: inactive
[5]
  inhibition: inactive
[6]
  inhibition: inactive
[7]
  Cmax: 1420 ng/mL
Homo sapiens
  inhibition: inactive
[8]
  inhibition: inactive
[9]
  inhibition: inactive
[10]
  inhibition: inactive
[11]
  inhibition: inactive
[12]
  inhibition: inactive
[13]
  inhibition: inactive
[14]
  inhibition: inactive
[15]
  inhibition: inactive
[16]
  inhibition: inactive
[17]
  inhibition: inactive
[18]
  inhibition: inactive
[19]
  inhibition: inactive
[20]
  inhibition: inactive
[21]
  inhibition: inactive
[22]
  inhibition: inactive
[23]
  inhibition: inactive
